Assay results from ChEMBL document CHEMBL4725355, “Design, Synthesis, and Preclinical Evaluation of 3-Methyl-6-(5-thiophenyl)-1,3-dihydro-imidazo[4,5-b]pyridin-2-ones as Selective GluN2B Negative Allosteric Modulators for the Treatment of Mood Disorders” (J Med Chem, 2020).
Converted amounts (≈) assume the structure as drawn.

Columns and labels:
Cytochrome P450 3A4 = Cytochrome P450 3A4 (Homo sapiens, UniProt P08684); test: Time-dependent inhibition of CYP3A4 in human liver microsomes at 10 uM using nifedipine as substrate by LC-MS/MS analysis; assay type: ADME
Summary of the method: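 CYP3A4 time-dependent inhibition in human liver microsomes. The compound (0.4 to 10 μM) was tested with and without 30 min preincubation. IC50 was taken from percent activity remaining versus vehicle, averaged over two independent experiments. A >2-fold IC50 shift after preincubation was the threshold for time-dependent inhibition.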

[1] = Metabolic stability in human liver microsomes assessed as extraction ratio at 1 uM after 5 to 60 mins in presence of NADPH by LC-MS/MS analysis; assay type: ADME, Microsome; details: time 5-60 min, read-out: ERH
Summary of the method: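 Human and rat liver microsomes, run in duplicate; stability reported as microsomal extraction ratio.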

[2] = AUC (infinity) in Sprague-Dawley rat at 0.5 mg/kg, iv or 2.5 mg/kg, po using 1:1 PEG-400/water formulation by LC-MS/MS analysis; assay type: ADME, organism-based; parameters: dose 2.5 mg/kg; details: in vivo
Summary of the method: (§1)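 Rat IV/PO PK at 0.5 mg/kg IV and 2.5 mg/kg PO, dosed in 1:1 PEG400/water, n=3.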

[3] = Cmax in Sprague-Dawley rat at 500 mg/kg, po administered via gavage after 24 hrs using nanosuspension formulation by LC-MS/MS analysis; assay type: ADME, organism-based; parameters: route oral, time 24 hrs, dose 500 mg/kg; details: in vivo
Summary of the method: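 Single oral gavage dose to male Sprague Dawley rats, 3 per dose level. Vehicles were a standard suspension in 5% HPMC (125, 250, 500 or 1000 mg/kg) or a nanosuspension (API:polymer 4:1), with stock diluted in vehicle on the day of dosing (100, 250 or 500 mg/kg). Blood was sampled at time points from 0.5 to 24 h.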

[4] = Drug level in Sprague-Dawley rat brain cerebellum at 0.03 mg/kg, iv after 120 min by LC-MS/MS analysis; assay type: ADME, organism-based; details: read-out: Drug uptake
Summary of the method: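 Rats (n=3 per group) received a single IV dose of 0.03 mg/kg in 50% (w/v) PEG/water at pH 7.4 and were sacrificed at 5, 10, 30, 60 and 120 min. Cerebellum, cortex, striatum and hippocampus were weighed, homogenized and analyzed by LC-MS/MS, with levels normalized to tissue weight.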

[5] = Drug level in Sprague-Dawley rat brain hippocampus at 0.03 mg/kg, iv after 30 min by LC-MS/MS analysis; assay type: ADME, organism-based; details: read-out: Drug uptake
Summary of the method: (§2)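 Single i.v. dose of 0.03 mg/kg in 50% (w/v) PEG/water, pH 7.4; rats n=3 per group, killed at 5, 10, 30, 60 and 120 min. Cerebellum, cortex, striatum and hippocampus dissected, weighed and homogenized; drug quantified by LC-MS/MS and normalized to tissue weight. P<0.05 taken as significant versus cerebellum.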

[6] = AUC (infinity) in mouse at 0.5 mg/kg, iv by LC-MS/MS analysis; assay type: ADME, organism-based; parameters: time infinity, route intravenous, dose 0.5 mg/kg; details: in vivo
[7] = Solubility of compound in FASSIF at pH 6.8 measured after 3 days; assay type: physicochemical; details: time 3 day
Summary of the method: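 Solubility in aqueous buffer at pH 2 and pH 7, and in simulated gastric and intestinal fluids.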

Cytochrome P450 2C19 = Cytochrome P450 2C19 (Homo sapiens, UniProt P33261); test: Inhibition of CYP2C19 in human liver microsomes using S-mephenytoin as substrate measured after 15 mins by LC-MS/MS analysis; assay type: ADME
Summary of the method: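 Human liver microsomes incubated with isoform-specific probe substrates and the test compound at concentrations up to 20 µM. IC50 derived from inhibition of metabolite formation; mean of two independent experiments, with known specific inhibitors as positive controls.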

[8] = Half life in Sprague-Dawley rat at 2.5 mg/kg, po by LC-MS/MS analysis; assay type: ADME, organism-based; details: in vivo
[9] = Half life in dog at 0.1 mg/kg, iv by LC-MS/MS analysis; assay type: ADME, organism-based, Canis lupus familiaris; details: in vivo
[10] = AUC (infinity) in dog at 0.5 mg/kg, po by LC-MS/MS analysis; assay type: ADME, organism-based, Canis lupus familiaris; parameters: time infinity, route oral, dose 0.5 mg/kg; details: in vivo
[11] = Negative allosteric modulation of human GluN1a/GluN2B receptor expressed in CHO cells assessed as inhibition of glutamate and glycine-induced calcium flux preincubated for 5 mins followed by glutamate and glycine addition and measured after 5 mins by calcium 5 dye based FLIPR assay; assay type: cell-based
Summary of the method: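 Tet-On CHO T-Rex cells expressing hGluN1a with GluN2A, 2B, 2C or 2D, plated at 20,000 cells/well and induced 24 h before the assay in the presence of ketamine. Cells loaded 1 h at room temperature with Calcium 5 dye, pH 7.4 HEPES buffer. Compound added 5 min, then glutamate (~EC80) plus 10 µM glycine for 5 min; FLIPR fluorescence normalized to control wells. Three independent runs in duplicate (two for some).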

[12] = target: T1, Nuclear receptor subfamily 1 group I member 2 (Homo sapiens, UniProt O75469); test: Activation of human PXR expressed in human DPX2 cells assessed as induction of CYP3A by luciferase reporter gene assay relative to control; assay type: ADME, cell-based
T1 sequence (O75469 whole entry): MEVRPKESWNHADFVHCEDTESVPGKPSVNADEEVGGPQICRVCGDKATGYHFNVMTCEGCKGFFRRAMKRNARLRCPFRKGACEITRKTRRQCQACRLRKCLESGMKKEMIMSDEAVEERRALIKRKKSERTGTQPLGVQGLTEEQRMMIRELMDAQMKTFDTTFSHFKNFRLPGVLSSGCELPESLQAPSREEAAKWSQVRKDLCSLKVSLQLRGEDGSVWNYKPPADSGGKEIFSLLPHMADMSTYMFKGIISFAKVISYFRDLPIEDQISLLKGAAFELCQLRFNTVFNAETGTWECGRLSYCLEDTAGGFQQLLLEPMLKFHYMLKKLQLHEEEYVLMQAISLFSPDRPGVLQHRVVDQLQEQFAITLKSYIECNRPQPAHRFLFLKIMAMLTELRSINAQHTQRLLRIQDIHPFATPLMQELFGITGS
Summary of the method: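 Luciferase reporter lines were used. DPX2 is HepG2 carrying human PXR plus a CYP3A4 promoter-luciferase construct. 1A2-DRE carries human AhR plus a CYP1A2 promoter with 3 DRE copies. Luminescence was read with ONE-Glo. Activation was expressed relative to rifampicin (PXR) or omeprazole (AhR).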

[13] = Tmax in monkey at 0.5 mg/kg, po by LC-MS/MS analysis; assay type: ADME, organism-based, Macaca mulatta; details: rhesus monkey, in vivo
[14] = Cmax in Sprague-Dawley rat at 0.5 mg/kg, iv or 2.5 mg/kg, po using 1:1 PEG-400/water formulation by LC-MS/MS analysis; assay type: ADME, organism-based; parameters: dose 2.5 mg/kg; details: in vivo; summary of the method: as §1
[15] = Ratio of Cmax in Sprague-Dawley rat at 500 mg/kg, po administered via gavage after 24 hrs using HPMC formulation by LC-MS/MS analysis to EC70 for ex vivo receptor occupancy at GluN2B in po dosed Sprague-Dawley rat assessed as 3-[3H] 1-(azetidin-1-yl)-2-[6-(4-fluoro-3-methyl-phenyl)pyrrolo[3,2-b]pyridin-1-yl]-ethanone labelling; assay type: ADME, organism-based
[16] = Volume of distribution at steady state in mouse at 0.5 mg/kg, iv by LC-MS/MS analysis; assay type: ADME, organism-based; details: in vivo, read-out: Vdss
[17] = Drug level in Sprague-Dawley rat brain cerebellum at 0.03 mg/kg, iv after 60 min by LC-MS/MS analysis; assay type: ADME, organism-based; details: read-out: Drug uptake; summary of the method: as §2
[18] = Half life in monkey at 0.5 mg/kg, po by LC-MS/MS analysis; assay type: ADME, organism-based, Macaca mulatta; details: rhesus monkey, in vivo
[19] = Volume of distribution at steady state in dog at 0.1 mg/kg, iv by LC-MS/MS analysis; assay type: ADME, organism-based, Canis lupus familiaris; details: in vivo, read-out: Vdss

Sequence of Cytochrome P450 2C19 (P33261 whole entry, canonical isoform): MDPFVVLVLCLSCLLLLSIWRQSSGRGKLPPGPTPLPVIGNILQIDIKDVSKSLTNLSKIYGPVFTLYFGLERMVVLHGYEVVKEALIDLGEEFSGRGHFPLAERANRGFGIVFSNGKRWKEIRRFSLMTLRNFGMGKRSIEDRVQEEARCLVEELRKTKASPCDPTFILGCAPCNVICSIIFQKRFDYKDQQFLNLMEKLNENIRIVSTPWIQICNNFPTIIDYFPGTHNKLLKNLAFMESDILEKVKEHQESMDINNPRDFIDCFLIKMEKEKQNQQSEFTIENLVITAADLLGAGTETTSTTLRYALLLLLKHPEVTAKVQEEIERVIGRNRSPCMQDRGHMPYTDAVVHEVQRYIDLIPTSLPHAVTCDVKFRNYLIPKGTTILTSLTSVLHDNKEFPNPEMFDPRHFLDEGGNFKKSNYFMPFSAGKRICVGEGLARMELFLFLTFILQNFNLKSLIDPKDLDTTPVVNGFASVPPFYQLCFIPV
Sequence of Cytochrome P450 3A4 (P08684 whole entry): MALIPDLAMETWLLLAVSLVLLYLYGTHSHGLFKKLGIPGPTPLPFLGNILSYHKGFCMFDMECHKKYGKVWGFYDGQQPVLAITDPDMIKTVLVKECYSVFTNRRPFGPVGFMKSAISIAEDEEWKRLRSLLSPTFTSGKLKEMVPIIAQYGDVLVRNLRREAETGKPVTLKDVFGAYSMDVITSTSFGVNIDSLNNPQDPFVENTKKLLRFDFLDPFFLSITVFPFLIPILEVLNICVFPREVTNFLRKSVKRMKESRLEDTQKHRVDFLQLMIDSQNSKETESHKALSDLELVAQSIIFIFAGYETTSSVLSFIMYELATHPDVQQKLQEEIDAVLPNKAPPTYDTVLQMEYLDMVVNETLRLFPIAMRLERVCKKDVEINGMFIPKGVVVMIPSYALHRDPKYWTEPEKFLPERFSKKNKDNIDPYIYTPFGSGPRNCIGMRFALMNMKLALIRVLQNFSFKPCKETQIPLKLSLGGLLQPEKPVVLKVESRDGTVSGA

SMILES: Cn1c(=O)n(CC(=O)N2CCC2)c2cc(-c3ccc(C(F)(F)F)s3)cnc21
- TDI (Cytochrome P450 3A4): Not Active
- hepatic extraction ratio at 1 µM [1]: < 0.3
- AUC(0-inf) [2]: 1830 ng·h/mL
- Cmax [3]: 18300 ng/mL
- concentration at 2 h [4]: 6.9 ng/mL
- concentration at 0.5 h [5]: 22.7 ng/mL
- AUC(0-inf) [6]: 156 ng·h/mL
- solubility at 72 h [7]: 8.4 µM (≈ 3.33 µg/mL)
- IC50 (Cytochrome P450 2C19): > 50000 nM
- half-life [8]: 2.2 h
- half-life [9]: 0.8 h
- AUC(0-inf) [10]: 268 ng·h/mL
- IC50 [11]: 31 nM
- Activity [12]: < 20%
- Tmax [13]: 1 h
- Cmax [14]: 479 ng/mL
- Ratio [15]: 9
- Vd [16]: 3.2 L/kg
- concentration at 1 h [17]: 11.9 ng/mL
- half-life [18]: 1 h
- Vd [19]: 0.8 L/kg
